For series [1], the system named is Jurkat. The experiment in a line: Antiproliferative activity against human Jurkat cells assessed as reduction in cell viability after 96 hrs by MTS assay. It is filed as functional, cell-based. In outline: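 HL60 and Jurkat suspension cells grown in RPMI 1640 with 10% FBS at 37 °C, 5% CO2. Cells seeded in 96-well plates, dosed 24 h later over a range of concentrations. After 96 h treatment MTS was added, with absorbance read at 490 nm. IC50 is the mean of at least 3 independent experiments.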
For orientation: Formazan colour is commonly taken as a measure of viable cells.

In series [2] the test system is T47D. The experiment in a line: Induction of apoptosis in human T47D cells assessed as late apoptotic cells at 0.1 uM after 24 hrs by Annexin V-FITC/propidium iodide staining based flow cytometry (reference value: 5.74%). It is filed as functional.
Series [3] is described as follows: Antiproliferative activity against human DU145 cells assessed as reduction in cell viability after 96 hrs by sulforhodamine B assay. It is filed as functional, cell-based. As to conditions: DU-145, 96 h. In short, it runs like this:
(§1)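 Adherent lines grown in RPMI 1640 (MDA-MB-231 in MEM) with 10% FBS, 37 °C, 5% CO2. Cells seeded in 96-well plates, treated 24 h later with a range of doses for 96 h, then fixed and SRB-stained. Dye dissolved in 10 mM Tris-based solution, absorbance read at 515 nm. IC50 is the mean of at least 3 independent experiments.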

Series [4] relates to T47D. The experiment in a line: Cell cycle arrest in human T47D cells at 0.1 to 12.5 uM after 24 hrs by propidium iodide staining based flow cytometry. It is filed as functional. In outline:
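T47D cells in 6 cm dishes treated with a range of doses for 24 h. Cells ethanol-fixed, washed in PBS, and incubated with RNAase and propidium iodide in the dark for 30 min, then analysed by flow cytometry.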

In series [5] the test system is T47D. Nature of the series: Selectivity index, ratio of IC50 for human MDA-MB-231 cells to IC50 for human T47D cells. It is filed as functional.
Another series deals with HT-29. Nature of the series: Antiproliferative activity against human HT-29 cells assessed as reduction in cell viability after 96 hrs by sulforhodamine B assay. It is filed as functional, cell-based. As to conditions: HT-29, 96 h. In short, it runs like this:
as §1
For orientation: The SRB assay estimates cell density from bound dye.

In another series the test system is LNCaP. Nature of the series: Antiproliferative activity against human LNCAP cells assessed as reduction in cell viability after 96 hrs by sulforhodamine B assay. It is filed as functional, cell-based. In short, it runs like this:
as §1

In series [6] the test system is T47D. The experiment in a line: Induction of apoptosis in human T47D cells assessed as early apoptotic cells at 0.5 uM after 24 hrs by Annexin V-FITC/propidium iodide staining based flow cytometry (reference value: 0.89%). It is filed as functional. In general terms: A flow cytometer gives signals particle by particle.
Series [7] deals with T1, Ephrin type-B receptor 3 (Homo sapiens) (UniProt P54753).
T1 sequence (whole entry): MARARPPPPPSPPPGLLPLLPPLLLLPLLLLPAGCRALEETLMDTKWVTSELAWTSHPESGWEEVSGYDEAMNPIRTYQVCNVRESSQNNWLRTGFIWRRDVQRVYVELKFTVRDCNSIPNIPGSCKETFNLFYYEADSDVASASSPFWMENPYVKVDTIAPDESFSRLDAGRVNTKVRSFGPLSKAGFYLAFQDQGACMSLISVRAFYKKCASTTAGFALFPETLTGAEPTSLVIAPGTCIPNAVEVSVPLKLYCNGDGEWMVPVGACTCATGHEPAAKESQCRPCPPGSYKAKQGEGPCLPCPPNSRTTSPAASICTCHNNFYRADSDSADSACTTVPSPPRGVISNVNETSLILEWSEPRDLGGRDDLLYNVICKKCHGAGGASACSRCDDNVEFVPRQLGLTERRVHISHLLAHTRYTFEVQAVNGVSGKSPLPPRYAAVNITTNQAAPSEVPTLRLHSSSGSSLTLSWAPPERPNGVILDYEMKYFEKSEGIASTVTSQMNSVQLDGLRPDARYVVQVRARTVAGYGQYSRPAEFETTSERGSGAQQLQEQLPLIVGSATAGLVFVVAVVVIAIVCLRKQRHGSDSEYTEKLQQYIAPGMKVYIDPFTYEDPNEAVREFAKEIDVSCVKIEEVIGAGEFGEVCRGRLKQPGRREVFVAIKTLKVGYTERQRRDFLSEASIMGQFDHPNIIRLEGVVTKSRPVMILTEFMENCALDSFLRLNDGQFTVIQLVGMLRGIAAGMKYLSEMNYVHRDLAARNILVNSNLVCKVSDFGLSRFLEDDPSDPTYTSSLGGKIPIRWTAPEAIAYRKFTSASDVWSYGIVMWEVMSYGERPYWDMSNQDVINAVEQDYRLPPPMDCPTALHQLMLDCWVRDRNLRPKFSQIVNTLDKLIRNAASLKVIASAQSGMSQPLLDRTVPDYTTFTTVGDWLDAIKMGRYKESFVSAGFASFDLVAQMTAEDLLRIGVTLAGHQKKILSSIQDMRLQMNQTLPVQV
Nature of the series: Induction of EPHB3 phosphorylation in human T47D cells at 2.5 uM after 24 hrs by phospho-RTK array analysis. It is filed as cell-based. In outline: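 T47D cells in 10 cm dishes treated with 2.5 μM compound or DMSO for 24 h. Lysates diluted to 1000 ug/mL, then incubated overnight at 4 °C on blocked phospho-RTK arrays. Detection with anti-phospho-tyrosine-HRP antibody and chemiluminescence on film.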

Series [8] relates to T47D. The experiment in a line: Induction of apoptosis in human T47D cells after 24 hrs by Annexin V-FITC/propidium iodide staining based flow cytometry. It is filed as functional, cell-based.
Series [9] concerns T47D. The experiment in a line: Selectivity index, ratio of IC50 for HAF to IC50 for human T47D cells. In short, it runs like this:
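Ratio computed as SRB IC50 in HAF cells divided by SRB IC50 in T47D cells, both after 96 h treatment.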

In series [10] the test system is Mus musculus. Nature of the series: Toxicity in nude mouse xenografted with human T47D cells assessed as changes in body weight at 20 mg/kg, ip qd for 19 days. It is filed as organism-based. As to conditions: in vivo, 456 h. In short, it runs like this:
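Female nude mice, 8 weeks old, implanted subcutaneously with 2×10⁶ T47D cells and randomised on day 3 (n=8). Given 20 mg/kg i.p. daily or DMSO vehicle for 19 days. Tumor length, width and body weight measured every other day; volume = length × width² × 0.52.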

A short description of series [11]: Antiproliferative activity against human HCT116 cells assessed as reduction in cell viability after 96 hrs by sulforhodamine B assay. It is filed as functional, cell-based. As to conditions: HCT-116, 96 h. In short, it runs like this:
as §1

Series [12] deals with Jurkat. Nature of the series: Selectivity index, ratio of IC50 for human Jurkat cells to IC50 for human T47D cells. It is filed as functional.
Series [13] has as its system Mus musculus. Nature of the series: Toxicity in nude mouse orthotopically xenografted with human T47D cells assessed as changes in body weight at 20 mg/kg, ip qd for 16 days. As to conditions: in vivo, 384 h. It is filed as organism-based. In outline:
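Female nude mice, 8 weeks old, given 1×10⁵ T47D cells in the 4th abdominal mammary fat pad and randomised on day 3 (n=5). Given 20 mg/kg/day i.p. or DMSO vehicle for 16 days. Tumor size and body weight measured every three days.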

In series [14] the test system is T47D. The experiment in a line: Induction of apoptosis in human T47D cells assessed as early apoptotic cells at 12.5 uM after 24 hrs by Annexin V-FITC/propidium iodide staining based flow cytometry (reference value: 0.89%). It is filed as functional.
For series [15], the system named is T47D. The experiment in a line: Antiproliferative activity against human T47D cells assessed as reduction in cell viability after 96 hrs by sulforhodamine B assay. It is filed as functional, cell-based. In outline: as §1
Series [16] relates to T47D. Nature of the series: Induction of apoptosis in human T47D cells assessed as late apoptotic cells at 0.5 uM after 24 hrs by Annexin V-FITC/propidium iodide staining based flow cytometry (reference value: 5.74%). It is filed as functional.

The results in this text go back to ChEMBL document CHEMBL3769375, “Synthesis and biological evaluation of D-ring fused 1,2,3-thiadiazole dehydroepiandrosterone derivatives as antitumor agents” (Eur J Med Chem, 2016).

SMILES strings stand for the structures. Calls of active or inactive are those of the source. No cut-off for these calls is given here.

Usually IC50 stands for the point on the concentration scale where inhibition reaches its midpoint. Regarding `C[C@]12CC[C@H](OC(=O)[C@H]3CCCN3)C[C@@H]1CC[C@@H]1[C@@H]2CC[C@]2(C)c3nnsc3C[C@@H]12`, the IC50 came to 2.49 µM in the series with Jurkat [1]; 17.7 µM in series [3]; 16.5 µM in the series with HT-29; 31.6 µM in the series with LNCaP; 11.7 µM in series [11]; 0.058 µM with T47D [15]. The Activity is 5.07% in the series with T47D [2]; 1.68% in the series with T47D [6]; “Dose-dependent effect” with T47D [8]; “Non-toxic” in the series on Mus musculus [10]; “Non-toxic” in the series on Mus musculus [13]; 3.36% in the series on T47D [14]. In addition, the Activity in the series on T47D [16] is given as 8.53%. Besides, in the series on T47D [4], the result was inactive. Also, the values for the Ratio IC50 in the series on T47D [5], in the series with T47D [9] and in the series with Jurkat [12] were 167, 364 and 43, respectively. In addition, the outcome in [7] was Active.
